Assay outcomes as filed in PubChem BioAssay.
The list is not random: actives were taken first. Their share in the collection is about 2.7%.
PG9 binder: PG9 antibody binding by small molecule | 360,000 compounds, 0.43% hits | inhibition, % at 6.7 µM | TR-FRET gp120-PG9 antibody binding | AID 624416; in the data active = inhibition above about 8.5%
MC4R ag barr: human MC4R agonism via beta-arrestin. U2OS MC4R beta-arrestin complementation, luminescence; percent of melanotan II response, DMSO zero. 360,000 compounds, 0.98% hits. AID 540308. activation, % at 8.9 µM;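 active = activation above a per-plate cutoff, the mean activation of sample wells on that plate plus 3 SD, cut at about 8% in these data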
NR1D1 modulator: modulates human Rev-erb alpha binding to DNA. activity, % at 10 µM. 370,000 compounds, 0.79% hits. Rev-erbα–FITC-DNA binding, fluorescence polarization, 90 min;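 active = activity above about 14%, limit read from the data; passing the limit was not always enough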
Target sequence (P20393 whole entry, looked up): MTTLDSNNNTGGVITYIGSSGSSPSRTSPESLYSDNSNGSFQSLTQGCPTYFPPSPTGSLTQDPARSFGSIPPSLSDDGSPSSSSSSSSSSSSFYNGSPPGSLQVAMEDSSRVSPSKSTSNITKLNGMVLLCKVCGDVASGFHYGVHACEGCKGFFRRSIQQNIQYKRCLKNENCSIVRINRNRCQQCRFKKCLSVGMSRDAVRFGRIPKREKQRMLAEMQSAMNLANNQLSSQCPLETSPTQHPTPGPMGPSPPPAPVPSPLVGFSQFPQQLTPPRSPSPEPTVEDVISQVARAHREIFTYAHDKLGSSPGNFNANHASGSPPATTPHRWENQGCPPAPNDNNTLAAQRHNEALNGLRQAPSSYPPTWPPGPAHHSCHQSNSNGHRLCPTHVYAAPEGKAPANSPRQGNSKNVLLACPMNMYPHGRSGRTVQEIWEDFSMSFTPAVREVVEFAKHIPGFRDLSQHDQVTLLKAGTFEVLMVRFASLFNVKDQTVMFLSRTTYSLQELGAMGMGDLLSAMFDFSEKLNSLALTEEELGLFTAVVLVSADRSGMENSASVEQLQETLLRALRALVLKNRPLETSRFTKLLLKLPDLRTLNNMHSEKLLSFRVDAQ
NR2E3 ag-1: agonists of human NR2E3 nuclear receptor; inhibition of corepressor binding, % at 3.98 µM; Q9Y5X4; 360,000 compounds, 0.35% hits; CHO-S Gal4-NCOR/VP16-NR2E3 two-hybrid, luciferase;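 active = inhibition above the mean of all tested compounds plus 3 SD, cut at about 70% in these data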;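 note: higher means lower luciferase signal from less NR2E3 corepressor binding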
MC4R antag cAMP: human MC4R antagonism in cAMP assay; 360,000 compounds, 0.48% hits; P32245; inhibition, % at 6.5 µM; MC4R-expressing cells, MTII-stimulated cAMP, LANCE TR-FRET; AID 540295;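 active = inhibition above its plate's cutoff, the mean of tested wells on that plate plus 3 SD, cut at about 29% in these data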
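system = U2OS cells with stable human MC4R expression | also added = Melanotan II challenge after compound preincubation | dosing = one concentration, 6.5 µM nominal | incubation = compound 30 min, challenge 1 h, detection 1 h | measured by = TR-FRET with Eu-cAMP and labeled anti-cAMP, 671 nm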
NR2E3 ag-2: NR2E3 (human) agonism; GST-NR2E3/biotin-RetCOR TR-FRET, 1536-well; 320,000 compounds, 0.12% hits; AID 2300; Q9Y5X4; inhibition of corepressor binding, % at 4.78 µM;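 active = percent inhibition above the cutoff of mean plus 3 SD of all tested compounds, set per screening campaign, cut at about 20% in these data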
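Test system – NR2E3–RetCOR corepressor complex · Quantity – NR2E3 fusion 1.35 nM · Buffer or medium – Tris pH 7.5 · Incubation – Compound–protein incubation for 5 h at 4 °C · Technique – TR-FRET, Eu(K)-anti-GST donor, streptavidin-D2 acceptor, ex 340, em 617/671 nm · Evaluation – percent inhibition of 671/617 nm emission ratio versus biotin and DMSO controls · Plate – 1536-well format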
Large screens that a line does not name were inactive.

COC(=O)[C@H](C(C)C)N(Cc1ccccc1)S(=O)(=O)CCNC1CCCC1	none (no result: NR2E3 ag-2)
O=C(CC(=O)Nc1cccc(F)c1)Nc1cccc(F)c1	none
CCn1nc(C(=O)Nc2ccc(C)c(C)c2)c(Cl)c1Cl	MC4R ag barr 8.7
COc1ccc2[nH]c(O)c(N=NC(=O)c3ccc(NS(=O)(=O)c4cccs4)cc3)c2c1	MC4R ag barr 9.0
O=C(O)c1ccc(N/N=C/C2=C(N3CCOCC3)C(=C\c3ccccc3)/CC2)cc1	MC4R antag cAMP 29
COC(=O)c1ccccc1NC(=O)N1CCN(c2ccccc2)CC1	none
CC(C)(C)NC(=O)CN(C(=O)CS(=O)CC(=O)Nc1ccc(F)cc1)c1ccc(F)c(Cl)c1 (centres undefined)	none
COCCn1c(=S)[nH]c2cc(C(=O)NCc3ccc(F)cc3)ccc2c1=O	none (no result: NR2E3 ag-2)
Cc1sc(NC(=O)CSc2nnc3scc(-c4ccccc4)n23)c(C#N)c1C	MC4R ag barr 16
O=C(CSc1nnnn1-c1ccc(Cl)cc1)NC(=O)Nc1ccc2c(c1)OCCO2	MC4R ag barr 9.3
Cc1nc2sc(C(c3ccc(C(C)C)cc3)N3CCN(CCO)CC3)c(O)n2n1 (centres undefined)	none
Cc1ccc(NC(=O)CCn2c(=S)oc3ccccc32)cc1F	MC4R ag barr 8.3
CCOC(=O)C1=C(C)N2C(=C(C#N)[C@@H]1c1ccc(C(=O)OC)cc1)SC[C@@]2(O)C(C)(C)C	MC4R antag cAMP 33
CCC1CCc2c(c3ccccc3[nH]c2=O)O1 (centres undefined)	none
COc1cc(C(=O)NC(c2ccccc2)c2ccccc2)cc(OC)c1OC	MC4R ag barr 9.4
C[C@H]1O[C@@H](O[C@H]2[C@@H](O)C[C@H](O[C@H]3[C@@H](O)C[C@H](O[C@H]4CC[C@@]5(C)[C@H](CC[C@@H]6[C@@H]5C[C@@H](O)[C@]5(C)[C@@H](C7=CC(=O)OC7)CC[C@]65O)C4)O[C@@H]3C)O[C@@H]2C)C[C@H](O)[C@@H]1O	MC4R ag barr 39
CCOc1ccc(-n2c(COc3ccc(Cl)cc3)nnc2SCC(=O)Nc2ccc(OCc3ccccc3)cc2)cc1	none (no result: PG9 binder, MC4R ag barr, NR2E3 ag-1, MC4R antag cAMP, NR2E3 ag-2)
O=C(c1cccc([N+](=O)[O-])c1)N1CCN(c2cccc(Cl)c2)CC1	none
CSc1ccc(C2C(C(=O)c3ccco3)=C(O)C(=O)N2c2nnc(SC)s2)cc1 (centres undefined)	MC4R antag cAMP 33
O=C(CN1CCCC1)Nc1cccc(Cl)c1	none
Cc1ccc(-n2nc3c(N4CCC(C(=O)NCCc5ccccc5C)CC4)nnc(C)c3c2C)cc1	MC4R ag barr 16 (no result: PG9 binder, NR1D1 modulator)
O=C(c1ccccc1)c1ccc2cc(O)ccc2c1	none
N/C(Cc1ccc(Cl)cc1)=N\OC(=O)c1ccc2ccccc2c1	MC4R ag barr 9.2
COc1ccc(Cl)cc1-c1nc(SCC(=O)N(C)CCC#N)n[nH]1	none
CCOc1ccccc1N(CC)C(=O)c1cc2c(s1)-c1ccccc1S(=O)(=O)C2	none (no result: NR2E3 ag-2)
Oc1ccc(Cl)cc1Nc1nc(NCC2CCCO2)c2ccccc2n1 (centres undefined)	MC4R ag barr 12
Cc1ccc(C(=O)CCC(=O)Nc2cccc(C(F)(F)F)c2)cc1C	none
COc1ccc(/C=N\n2nnc3ccccc32)cc1	MC4R ag barr 9.0
O=C(CSc1nnc2ccc(-c3ccc(F)cc3)nn12)N1CCCC1	MC4R antag cAMP 33
CN(C)CCCNc1cc(C(C)(C)C)nc2c(-c3ccc(Cl)cc3)cnn12	MC4R ag barr 8.3
O=C(NC(=S)Nc1cccnc1Cl)c1ccc(F)cc1	none
COc1cc2nc(NC(=O)c3ccccc3)sc(=O)c2cc1OC	PG9 binder 25 (no result: NR2E3 ag-2)
CCc1cc2cc(C)cc(C)c2nc1SCC(=O)Nc1cc(C)on1	none
CS(=O)(=O)CCSc1ncccc1C(=O)NCc1cccs1	none
O=C(CSc1ncnc2c1oc1ccccc12)Nc1nc2ccccc2s1	MC4R ag barr 8.6
Fc1ccc(N=c2ssnc2Cl)c(F)c1	MC4R antag cAMP 29
Cc1ccc(O)c(-c2cc(-c3ccccc3[N+](=O)[O-])[nH]n2)c1	MC4R ag barr 8.9
